Source: ChEMBL document CHEMBL1125330, “N-substituted pyrazino[2,3-c][1,2,6]thiadiazine 2,2-dioxides. A new class of diuretics” (J Med Chem, 1992)

Assays:
Rattus norvegicus [1] = experiment: Urinary sodium 2 hr after the compound was administered 125 mg/kg po in rat; format: ADME, organism-based, Urine; design: dose 125 mg/kg, route oral; conditions: in vivo
How it was run: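 Onset and duration study in fasted, water-loaded male Sprague-Dawley rats housed two per metabolic cage, six pairs per group. Single oral dose given, then water 2.5 mL/100 g po. Urine volume and sodium (flame photometry) measured over 0-1, 1-2, 2-3, 3-4 and 4-6 h intervals. Mean values compared with vehicle by Student t-test.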

Rattus norvegicus [2] = experiment: Mean potassium excretion in rats when compound administered at 10 mg/kg po and vehicle dosed at 39.48 umol/kg; format: ADME, organism-based; design: dose 10 mg/kg, route oral; conditions: in vivo
How it was run: (§1)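 Male Sprague-Dawley rats (HC/CFY, 175-200 g), no food or water for 18 h before and during the test. Single gavage dose (2.5-160 mg/kg; vehicle 1% carboxymethyl cellulose/0.1% Tween 80, 0.5 mL/100 g bw), then distilled water 2.5 mL/100 g bw po. Individual metabolic cages, 6 h urine. K+ by flame photometry, Cl- colorimetric, as mequiv/6 h/kg bw; unpaired Student t-test vs control.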

Rattus norvegicus [3] = experiment: Volume of urine 2 hr after the compound was administered 125 mg/kg po in rat; format: ADME, organism-based; design: dose 125 mg/kg, route oral; conditions: in vivo
How it was run: (§2)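 Onset/duration protocol: male Sprague-Dawley rats (HC/CFY, 175-200 g), food and water withdrawn for 18 h before and during the test. Single gavage dose in 1% carboxymethyl cellulose/0.1% Tween 80 (0.5 mL/100 g bw), then distilled water load (2.5 mL/100 g bw po). Two rats per metabolic cage, six pairs per group. Urine collected at 0-1, 1-2, 2-3, 3-4 and 4-6 h; Na+ by flame photometry. Vehicle controls; nonpaired Student t-test.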

Rattus norvegicus [4] = experiment: Mean potassium excretion in rats when compound administered at 160 mg/kg po and vehicle dosed at 631.76 umol/kg; format: ADME, organism-based; design: dose 160 mg/kg, route oral; conditions: in vivo; how it was run: as §1
Rattus norvegicus [5] = experiment: Mean Chlorine excretion in rats when compound administered at 0 mg/kg po and vehicle dosed at 0 umol/kg; format: ADME, organism-based; design: dose 0 mg/kg, route oral; conditions: in vivo
Rattus norvegicus [6] = experiment: Mean sodium excretion in rats when compound administered at 5 mg/kg po and vehicle dosed at 19.74 umol/kg; format: ADME, organism-based; design: dose 5 mg/kg, route oral; conditions: in vivo
How it was run: (§3)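 Male Sprague-Dawley rats (HC/CFY, 175-200 g) fasted and water-deprived 18 h before and during the test. Dosed by gavage at 2.5-160 mg/kg in 1% carboxymethyl cellulose/0.1% Tween 80, 0.5 mL/100 g bw. Immediately hydrated with water (2.5 mL/100 g bw, po). Urine collected 6 h in metabolic cages; Na+ and K+ by flame photometry; mean mequiv/6 h/kg bw; nonpaired Student t-test.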

Rattus norvegicus [7] = experiment: Mean potassium excretion in rats when compound administered at 40 mg/kg po and vehicle dosed at 157.94 umol/kg; format: ADME, organism-based; design: dose 40 mg/kg, route oral; conditions: in vivo; how it was run: as §3
Rattus norvegicus [8] = experiment: Post dosing time interval of maximum activity; format: functional
How it was run: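 Interval of peak activity taken from timed urine collections (0-1, 1-2, 2-3, 3-4, 4-6 h) after a single oral dose in water-loaded fasted rats, […]. Urine volume and Na+ excretion followed over time.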

Rattus norvegicus [9] = experiment: Mean potassium excretion in rats when compound administered at 2.5 mg/kg po and vehicle dosed at 9.87 umol/kg; format: ADME, organism-based; design: dose 2.5 mg/kg, route oral; conditions: in vivo; how it was run: as §1
Rattus norvegicus [10] = experiment: Urinary sodium 6 hr after the compound was administered 125 mg/kg po in rat; format: ADME, organism-based, Urine; design: dose 125 mg/kg, route oral; conditions: in vivo; how it was run: as §2
Rattus norvegicus [11] = experiment: Mean sodium excretion in rats when compound administered at 0 mg/kg po and vehicle dosed at 0 umol/kg; format: ADME, organism-based; design: dose 0 mg/kg, route oral; conditions: in vivo; how it was run: as §3
Rattus norvegicus [12] = experiment: Mean Chlorine excretion in rats when compound administered at 2.5 mg/kg po and vehicle dosed at 9.87 umol/kg; format: ADME, organism-based; design: dose 2.5 mg/kg, route oral; conditions: in vivo; how it was run: as §1
Rattus norvegicus [13] = experiment: Mean urinary output in rats when compound administered at 2.5 mg/kg po and vehicle dosed at 9.87 umol/kg; format: ADME, organism-based, Urine; design: dose 2.5 mg/kg, route oral; conditions: in vivo
How it was run: (§4)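 Water-loaded male Sprague-Dawley rats (HC/CFY, 175-200 g) fasted and without water for 18 h. Oral gavage of 2.5-160 mg/kg in 1% CMC with 0.1% Tween 80, then distilled water 2.5 mL/100 g po. Urine collected 6 h in metabolic cages, mean output in mL/6 h/kg bw. Unpaired Student t-test against vehicle; dose-response by linear regression.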

Rattus norvegicus [14] = experiment: Mean sodium excretion in rats when compound administered at 160 mg/kg po and vehicle dosed at 631.76 umol/kg; format: ADME, organism-based; design: dose 160 mg/kg, route oral; conditions: in vivo; how it was run: as §3
Rattus norvegicus [15] = experiment: Mean urinary output in rats when compound administered at 20 mg/kg po and vehicle dosed at 78.97 umol/kg; format: ADME, organism-based, Urine; design: dose 20 mg/kg, route oral; conditions: in vivo; how it was run: as §4
Rattus norvegicus [16] = experiment: Mean potassium excretion in rats when compound administered at 0 mg/kg po and vehicle dosed at 0 umol/kg; format: ADME, organism-based; design: dose 0 mg/kg, route oral; conditions: in vivo; how it was run: as §1
Rattus norvegicus [17] = experiment: Mean urinary output in rats when compound administered at 5 mg/kg po and vehicle dosed at 19.74 umol/kg; format: ADME, organism-based, Urine; design: dose 5 mg/kg, route oral; conditions: in vivo; how it was run: as §4
Rattus norvegicus [18] = experiment: Mean sodium excretion in rats when compound administered at 80 mg/kg po and vehicle dosed at 315.88 umol/kg; format: ADME, organism-based; design: dose 80 mg/kg, route oral; conditions: in vivo; how it was run: as §3
Rattus norvegicus [19] = experiment: Mean sodium excretion in rats when compound administered at 10 mg/kg po and vehicle dosed at 39.48 umol/kg; format: ADME, organism-based; design: dose 10 mg/kg, route oral; conditions: in vivo; how it was run: as §3
Rattus norvegicus [20] = experiment: Mean potassium excretion in rats when compound administered at 80 mg/kg po and vehicle dosed at 315.88 umol/kg; format: ADME, organism-based; design: dose 80 mg/kg, route oral; conditions: in vivo; how it was run: as §3
Rattus norvegicus [21] = experiment: Mean Chlorine excretion in rats when compound administered at 20 mg/kg po and vehicle dosed at 78.97 umol/kg; format: ADME, organism-based; design: dose 20 mg/kg, route oral; conditions: in vivo; how it was run: as §1
Rattus norvegicus [22] = experiment: Mean urinary output in rats when compound administered at 10 mg/kg po and vehicle dosed at 39.48 umol/kg; format: ADME, organism-based, Urine; design: dose 10 mg/kg, route oral; conditions: in vivo; how it was run: as §4
Rattus norvegicus [23] = species: Rattus norvegicus; experiment: Dose required to produce increase in 50 % in urine production vs control groups; format: functional
How it was run: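 Male Sprague-Dawley rats (HC/CFY, 175-200 g), fasted and water-deprived 18 h before and during the test. Compound dosed by gavage in 1% carboxymethyl cellulose/0.1% Tween 80, then water load 2.5 mL/100 g bw po. Urine collected 6 h in metabolic cages; Na+ by flame photometry. Effective doses vs vehicle controls derived by linear regression of dose-response data.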

## Nc1nc(N)c2nc(-c3ccccc3)c(N)nc2n1
Rattus norvegicus [1]
  Urinary Na+: 0.16 m equiv
Rattus norvegicus [2]
  K: 0.18 m equiv 6hr-1 kg-1 (body weight)-1
Rattus norvegicus [3]
  Urine volume: 3.2 mL
Rattus norvegicus [4]
  K: 0.21 m equiv 6hr-1 kg-1 (body weight)-1
Rattus norvegicus [5]
  Cl-: 0.88 m equiv 6hr-1 kg-1 (body weight)-1
Rattus norvegicus [6]
  Na: 2.28 m equiv 6hr-1 kg-1 (body weight)-1
Rattus norvegicus [7]
  K: 0.18 m equiv 6hr-1 kg-1 (body weight)-1
Rattus norvegicus [8]
  Time: 6 h
Rattus norvegicus [9]
  K: 0.32 m equiv 6hr-1 kg-1 (body weight)-1
Rattus norvegicus [10]
  Urinary Na+: 0.46 m equiv
Rattus norvegicus [11]
  Na: 0.58 m equiv 6hr-1 kg-1 (body weight)-1
Rattus norvegicus [12]
  Cl-: 1.34 m equiv 6hr-1 kg-1 (body weight)-1
Rattus norvegicus [13]
  V: 31.39 ml 6hr-1 (kg of body weight)-1
Rattus norvegicus [14]
  Na: 3.32 m equiv 6hr-1 kg-1 (body weight)-1
Rattus norvegicus [15]
  V: 32.87 ml 6hr-1 (kg of body weight)-1
Rattus norvegicus [16]
  K: 0.5 m equiv 6hr-1 kg-1 (body weight)-1
Rattus norvegicus [17]
  V: 30.19 ml 6hr-1 (kg of body weight)-1
Rattus norvegicus [18]
  Na: 3.37 m equiv 6hr-1 kg-1 (body weight)-1
Rattus norvegicus [19]
  Na: 2.61 m equiv 6hr-1 kg-1 (body weight)-1
Rattus norvegicus [20]
  K: 0.14 m equiv 6hr-1 kg-1 (body weight)-1
Rattus norvegicus [21]
  Cl-: 1.83 m equiv 6hr-1 kg-1 (body weight)-1
Rattus norvegicus [22]
  V: 31.13 ml 6hr-1 (kg of body weight)-1
Rattus norvegicus [23]
  ED50: 34.5 mg/kg
